Data on 17 molecules can be found in ChEMBL document CHEMBL1144420 (J Med Chem, 2005).

The target in test [1] is T1, Sodium-dependent dopamine transporter (Rattus norvegicus, UniProt P23977). The test can be described thus: Inhibition of [3H]dopamine uptake into rat striatal synaptosomes. It is filed as functional, subcellular, Brain. The method in brief:
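[3H]Dopamine uptake run at 33 °C, in a buffer whose ion concentrations differ from those of the binding assays.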

Test [2] concerns the target T1, Sodium-dependent dopamine transporter. The test can be described thus: Displacement of [3H]WIN-35428 from Dopamine transporter of rat caudate putamen. In kind it is tissue-based. The method in brief:
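Radioligand displacement binding to brain DAT, incubated at 0 °C.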

The target in test [3] is Sodium-dependent serotonin transporter (Rattus norvegicus, UniProt P31652). The test can be described thus: Displacement of [3H]paroxetine from Serotonin transporter of rat caudate putamen. It is filed as tissue-based.

Some results are limits rather than exact numbers.

T1 sequence (P23977 whole entry): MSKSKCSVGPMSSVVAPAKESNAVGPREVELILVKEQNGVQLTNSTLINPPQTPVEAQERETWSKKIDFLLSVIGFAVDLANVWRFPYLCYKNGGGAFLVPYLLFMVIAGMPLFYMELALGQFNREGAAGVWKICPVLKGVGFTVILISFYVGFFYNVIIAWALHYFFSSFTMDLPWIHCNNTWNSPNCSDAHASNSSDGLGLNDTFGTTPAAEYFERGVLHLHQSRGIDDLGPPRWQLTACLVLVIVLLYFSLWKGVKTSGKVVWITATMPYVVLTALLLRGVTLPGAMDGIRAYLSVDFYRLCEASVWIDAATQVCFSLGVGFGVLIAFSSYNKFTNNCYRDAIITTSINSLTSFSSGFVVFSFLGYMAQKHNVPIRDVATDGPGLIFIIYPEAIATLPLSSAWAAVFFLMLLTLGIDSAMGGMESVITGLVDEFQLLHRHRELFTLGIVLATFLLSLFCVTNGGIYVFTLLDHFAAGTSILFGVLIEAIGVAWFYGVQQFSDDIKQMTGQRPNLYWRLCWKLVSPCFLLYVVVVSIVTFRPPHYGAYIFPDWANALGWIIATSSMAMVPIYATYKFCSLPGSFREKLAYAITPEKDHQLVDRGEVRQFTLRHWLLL
Chain of Sodium-dependent serotonin transporter (P31652 whole entry): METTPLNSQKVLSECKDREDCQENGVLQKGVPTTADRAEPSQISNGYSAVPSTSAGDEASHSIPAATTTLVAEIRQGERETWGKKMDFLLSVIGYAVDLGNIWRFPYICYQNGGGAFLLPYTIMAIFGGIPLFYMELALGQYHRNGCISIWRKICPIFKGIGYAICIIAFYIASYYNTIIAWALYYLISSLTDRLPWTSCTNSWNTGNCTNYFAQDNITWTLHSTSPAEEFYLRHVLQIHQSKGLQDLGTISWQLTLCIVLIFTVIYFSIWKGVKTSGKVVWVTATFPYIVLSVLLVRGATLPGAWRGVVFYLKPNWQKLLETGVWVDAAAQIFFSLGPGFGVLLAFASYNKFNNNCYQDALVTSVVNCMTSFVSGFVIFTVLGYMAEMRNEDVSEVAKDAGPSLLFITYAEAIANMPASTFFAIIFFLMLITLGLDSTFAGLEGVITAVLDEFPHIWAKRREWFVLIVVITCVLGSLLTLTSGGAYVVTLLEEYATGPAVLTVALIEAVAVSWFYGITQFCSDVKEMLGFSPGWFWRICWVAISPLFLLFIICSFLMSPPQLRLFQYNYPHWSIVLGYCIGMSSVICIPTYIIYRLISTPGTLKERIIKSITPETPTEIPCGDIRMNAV

For the molecule `CN1C2CCCC1[C@H](OC(c1ccc(F)cc1)c1ccc(F)cc1)C2` (stereo partly specified), the values for the IC50 in test [1], in test [2] and in test [3] were 347 nM, 900 nM and more than 100000 nM, respectively.

As for `CN1C2C[C@H](OC(c3ccccc3)c3ccccc3)CC1[C@@H](O)C2` (stereo partly specified), the IC50 in test [1] was 149 nM; in test [2], 1300 nM; in test [3], more than 100000 nM.

For the molecule `CN1C2CCCC1[C@@H](OC(c1ccc(F)cc1)c1ccc(F)cc1)C2` (stereo partly specified), the IC50 in test [1] was 199 nM; in test [2], 1130 nM; in test [3], more than 2000 nM.

In the case of `CN1C2C[C@H](OC(c3ccccc3)c3ccc(Cl)cc3)CC1[C@@H](O)C2` (stereo partly specified), the figures for the half-maximal inhibitory concentration (IC50) in test [1], in test [2] and in test [3] were 39.1 nM, 600 nM and more than 100000 nM, respectively.

In the case of `COCO[C@H]1CC2C[C@H](OC(c3ccccc3)c3ccc(Cl)cc3)CC1N2C` (stereo partly specified), the IC50 in test [1] is 194 nM; in test [2], 400 nM; in test [3], more than 100000 nM.

As for `COCO[C@@H]1CC2C[C@H](OC(c3ccc(F)cc3)c3ccc(F)cc3)CC1N2C` (stereo partly specified), the results for the IC50 in test [1], in test [2] and in test [3] were 491 nM, 2500 nM and 3500 nM, respectively.

On to `COCO[C@H]1CC2C[C@H](OC(c3ccccc3)c3ccccc3)CC1N2C` (stereo partly specified), for which the IC50 was 1080 nM in test [1], 4500 nM in test [2] and more than 100000 nM in test [3].

Consider `CN1C2C[C@H](OC(c3ccc(F)cc3)c3ccc(F)cc3)CC1[C@H](O)C2` (stereo partly specified), for which the IC50 in test [1] is 162 nM; in test [2] it was 140 nM; in test [3], more than 100000 nM.

As to `COCO[C@H]1CC2C[C@H](OC(c3ccc(F)cc3)c3ccc(F)cc3)CC1N2C` (stereo partly specified), the concentration for half-maximal inhibition (IC50) in test [1] is 79.7 nM; in test [2], 340 nM; in test [3], more than 100000 nM.

`CN1C2C[C@H](OC(c3ccc(F)cc3)c3ccc(F)cc3)CC1[C@@H](O)C2` (stereo partly specified): the figures for the 50% inhibitory concentration (IC50) in test [1], in test [2] and in test [3] were 8.1 nM, 12 nM and 11000 nM, respectively.

With `CO[C@@H]1CC2C[C@H](OC(c3ccc(F)cc3)c3ccc(F)cc3)CC1N2C` (stereo partly specified), the IC50 is 12.4 nM in test [1], 10 nM in test [2] and 280 nM in test [3].

As to `CO[C@H]1CC2C[C@H](OC(c3ccccc3)c3ccccc3)CC1N2C` (stereo partly specified), the results for the half-maximal inhibitory concentration (IC50) in test [1], in test [2] and in test [3] were 139 nM, 276 nM and more than 100000 nM, respectively.

For the molecule `CO[C@H]1CC2C[C@H](OC(c3ccc(F)cc3)c3ccc(F)cc3)CC1N2C` (stereo partly specified), the IC50 was 104 nM in test [1], 25 nM in test [2] and more than 100000 nM in test [3].

Regarding `CO[C@H]1CC2C[C@H](OC(c3ccccc3)c3ccc(Cl)cc3)CC1N2C` (stereo partly specified), the concentration for half-maximal inhibition (IC50) in test [1] is 179 nM; in test [2], 32 nM; in test [3], more than 100000 nM.

With `CO[C@@H]1CC2CC(OC(c3ccccc3)c3ccc(Cl)cc3)CC1N2C` (single isomer, unassigned), the IC50 in test [1] was 519 nM; in test [2], 750 nM; in test [3], more than 100000 nM.

Regarding `CO[C@@H]1CC2CC(OC(c3ccccc3)c3ccccc3)CC1N2C` (single isomer, unassigned), the 50% inhibitory concentration (IC50) in test [1] is 240 nM; in test [2] it was 975 nM; in test [3] it was more than 100000 nM.

On to `CO[C@@H]1CC2CC(OC(c3ccc(F)cc3)c3ccc(F)cc3)CC1N2C` (single isomer, unassigned), for which the IC50 is 165 nM in test [1], 95 nM in test [2] and more than 10 nM in test [3].

The IC50 is the concentration needed to halve the response being measured. A high value points to lower potency.
